Test results published in ChEMBL document CHEMBL3414546, “Design, synthesis and structure-activity relationship of oxazolidinone derivatives containing novel S4 ligand as FXa inhibitors” (Eur J Med Chem, 2015).
Values after ≈ are worked out from the molar mass of the structure shown.

Key:
Coagulation factor X [1] = biological target: T1, Coagulation factor X (Homo sapiens, UniProt P00742); assay: Inhibition of F10a in human plasma assessed as doubling of activated partial thromboplastin time
Outline: (§1)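 Plasma came from human volunteer or rabbit blood anticoagulated with 3.8% sodium citrate and centrifuged at 2000 g for 10 min. The DMSO stock was serially diluted in plasma. Clotting time was measured on control plasma and on plasma with five to seven inhibitor concentrations. The concentration doubling clotting time was estimated from the concentration-response curve.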

Coagulation factor X [2] = biological target: T2, Coagulation factor X (Oryctolagus cuniculus, UniProt O19045); assay: Inhibition of F10a in rabbit plasma assessed as doubling of activated partial thromboplastin time; outline: as §1
T2 sequence (O19045 whole entry): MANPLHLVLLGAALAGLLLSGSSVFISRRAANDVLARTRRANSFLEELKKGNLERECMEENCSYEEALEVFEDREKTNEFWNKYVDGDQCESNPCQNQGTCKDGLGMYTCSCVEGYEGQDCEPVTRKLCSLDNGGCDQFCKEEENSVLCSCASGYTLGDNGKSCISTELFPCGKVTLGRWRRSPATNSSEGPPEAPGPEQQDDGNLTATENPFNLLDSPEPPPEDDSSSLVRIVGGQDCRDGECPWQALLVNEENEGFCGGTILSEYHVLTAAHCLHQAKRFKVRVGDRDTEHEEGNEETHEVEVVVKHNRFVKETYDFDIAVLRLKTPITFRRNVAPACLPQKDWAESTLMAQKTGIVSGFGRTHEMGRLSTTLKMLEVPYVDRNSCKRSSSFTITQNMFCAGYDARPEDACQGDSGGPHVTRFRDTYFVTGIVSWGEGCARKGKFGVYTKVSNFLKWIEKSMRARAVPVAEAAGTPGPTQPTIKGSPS

Coagulation factor X [3] = biological target: T1, Coagulation factor X; assay: Inhibition of human F10a using S-2765 as substrate at 0.1 uM after 45 mins by spectra max analysis relative to control
Outline: (§2)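 Purified human FXa (10 ng) was used with chromogenic substrate S-2765 at 500 µM in 50 mM Tris-HCl pH 7.5, […], 1 mM CaCl2 and 2.5% DMSO (final). Compound was incubated for 45 min at 37 °C, and absorbance was read at 405 nm. Percent inhibition came from reaction velocity versus DMSO control. IC50 was taken from a plot of inhibition against concentration.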

Coagulation factor X [4] = biological target: T1, Coagulation factor X; assay: Inhibition of F10a in human plasma assessed as doubling of prothombin time
Outline: (§3)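 Citrated (3.8% sodium citrate) blood from healthy human volunteers or rabbit was spun at 2000 g for 10 min. The DMSO stock was diluted in plasma, 5–7 inhibitor concentrations were tested, and prothrombin time was read with Thromborel-S on an automated temperature-controlled coagulometer in duplicate. PTCT2 (the concentration doubling clotting time) came from regression of the concentration-response curve.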

Coagulation factor X [5] = biological target: T2, Coagulation factor X; assay: Inhibition of F10a in rabbit plasma assessed as doubling of prothombin time; outline: as §3
[6] = Solubility of the compound by Chinese pharmacopoeia 2010 edition of the second collection method; format: physicochemical
Coagulation factor X [7] = biological target: T1, Coagulation factor X; assay: Inhibition of human F10a using S-2765 as substrate after 45 mins by spectra max analysis; outline: as §2

T1 sequence (P00742 41-179 limits assumed): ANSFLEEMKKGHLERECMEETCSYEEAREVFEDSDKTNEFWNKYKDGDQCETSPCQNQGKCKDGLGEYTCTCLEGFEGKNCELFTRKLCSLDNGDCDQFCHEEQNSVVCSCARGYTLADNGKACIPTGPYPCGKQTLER
T1 sequence (P00742 235-488 limits assumed): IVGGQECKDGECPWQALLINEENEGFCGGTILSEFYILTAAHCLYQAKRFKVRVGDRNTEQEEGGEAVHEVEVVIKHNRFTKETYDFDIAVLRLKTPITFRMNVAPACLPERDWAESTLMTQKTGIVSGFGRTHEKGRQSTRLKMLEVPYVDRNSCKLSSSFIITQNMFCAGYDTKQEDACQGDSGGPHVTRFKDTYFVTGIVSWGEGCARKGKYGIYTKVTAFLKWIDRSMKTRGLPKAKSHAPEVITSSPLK

Compound | IC50 (Coagulation factor X [1]) | IC50 (Coagulation factor X [2]) | inhibition (Coagulation factor X [3]) | IC50 (Coagulation factor X [4]) | IC50 (Coagulation factor X [5]) | solubility [6] | IC50 (Coagulation factor X [7])
O=C(NC[C@H]1CN(c2ccc(-c3nc(CN4CCOCC4)cs3)cc2)C(=O)O1)c1ccc(Cl)s1 | 3.81 µM | 4.79 µM | 62% | 3.6 µM | 4.06 µM | – | –
CC1CCN(Cc2cc3ccccc3n2-c2ccc(N3C[C@H](CNC(=O)c4ccc(Cl)s4)OC3=O)cc2)CC1 | 11.9 µM | 13.1 µM | 56% | 10.5 µM | 12.1 µM | – | –
CCN(CC)Cc1cc2ccccc2n1-c1ccc(N2C[C@H](CNC(=O)c3ccc(Cl)s3)OC2=O)cc1 | 5.45 µM | 6.11 µM | 61% | 5.32 µM | 6.02 µM | – | –
O=C(NC[C@H]1CN(c2ccc(-n3cccc3CN3CCC3)cc2)C(=O)O1)c1ccc(Cl)s1 | 1.31 µM | 1.52 µM | 92% | 0.7 µM | 0.81 µM | – | –
CN(C)Cc1cccn1-c1ccc(N2C[C@H](CNC(=O)c3ccc(Cl)s3)OC2=O)cc1F | 1.33 µM | 1.58 µM | 90% | 0.65 µM | 0.91 µM | 10.2 µg/mL (≈ 21.4 µM) | 0.00658 µM
O=C(NC[C@H]1CN(c2ccc(-n3c(CN4CCOCC4)cc4ccccc43)cc2)C(=O)O1)c1ccc(Cl)s1 | 11.2 µM | – | 58% | 10.1 µM | 11.1 µM | 25.8 µg/mL (≈ 46.8 µM) | –
CNCc1csc(-c2ccc(N3C[C@H](CNC(=O)c4ccc(Cl)s4)OC3=O)cc2)n1 | 1.87 µM | 1.91 µM | 89% | 1.65 µM | 1.66 µM | – | –
O=C(NC[C@H]1CN(c2ccc(-n3cccc3CN3CCCC3)cc2)C(=O)O1)c1ccc(Cl)s1 | 1.71 µM | 1.98 µM | 89% | 1.42 µM | 1.58 µM | – | –
CCN(CC)Cc1csc(-c2ccc(N3C[C@H](CNC(=O)c4ccc(Cl)s4)OC3=O)cc2)n1 | 0.82 µM | 1.03 µM | 100% | 0.51 µM | 0.72 µM | – | 0.00946 µM
CN(C)Cc1cccn1-c1cc(F)c(N2C[C@H](CNC(=O)c3ccc(Cl)s3)OC2=O)c(F)c1 | 2.31 µM | 2.56 µM | 88% | 1.83 µM | 1.98 µM | – | –
O=C(NC[C@H]1CN(c2ccc(-n3cccc3CN3CCOCC3)cc2)C(=O)O1)c1ccc(Cl)s1 | 3.31 µM | 3.52 µM | 76% | 2.93 µM | 3.19 µM | – | –
CN(C)Cc1cccn1-c1ccc(N2C[C@H](CNC(=O)c3ccc(Cl)s3)OC2=O)cc1 | 1.2 µM | 1.39 µM | 98% | 0.61 µM | 0.78 µM | – | 0.00724 µM
CCN(CC)Cc1cccn1-c1ccc(N2C[C@H](CNC(=O)c3ccc(Cl)s3)OC2=O)cc1 | 0.3 µM | 0.75 µM | 100% | 0.15 µM | 0.46 µM | 6.9 µg/mL (≈ 14.2 µM) | 0.00201 µM

Continued by falling IC50 (Coagulation factor X [5]), values first:

IC50 (Coagulation factor X [1]) | IC50 (Coagulation factor X [2]) | inhibition (Coagulation factor X [3]) | IC50 (Coagulation factor X [4]) | IC50 (Coagulation factor X [5]) | solubility [6] | IC50 (Coagulation factor X [7]) | Compound
– | – | 45% | 11.3 µM | 13.3 µM | – | – | CN1CCN(Cc2cc3ccccc3n2-c2ccc(N3C[C@H](CNC(=O)c4ccc(Cl)s4)OC3=O)cc2)CC1
– | – | 52% | 11 µM | 11.5 µM | – | – | O=C(NC[C@H]1CN(c2ccc(-n3c(CN4CCCCC4)cc4ccccc43)cc2)C(=O)O1)c1ccc(Cl)s1
6.02 µM | 6.23 µM | 69% | 5.78 µM | 5.92 µM | – | – | CN(C)Cc1cc2ccccc2n1-c1ccc(N2C[C@H](CNC(=O)c3ccc(Cl)s3)OC2=O)cc1
4.12 µM | 5.12 µM | 56% | 3.85 µM | 4.23 µM | 33.2 µg/mL (≈ 62.4 µM) | – | CN1CCN(Cc2csc(-c3ccc(N4C[C@H](CNC(=O)c5ccc(Cl)s5)OC4=O)cc3)n2)CC1
4.01 µM | 4.14 µM | 71% | 3.8 µM | 3.9 µM | – | – | CN1CCN(Cc2cccn2-c2ccc(N3C[C@H](CNC(=O)c4ccc(Cl)s4)OC3=O)cc2)CC1
3.39 µM | 4.02 µM | 68% | 3.03 µM | 3.78 µM | – | – | CC1CCN(Cc2csc(-c3ccc(N4C[C@H](CNC(=O)c5ccc(Cl)s5)OC4=O)cc3)n2)CC1
3.53 µM | 3.78 µM | 70% | 3.22 µM | 3.45 µM | – | – | CC1CCN(Cc2cccn2-c2ccc(N3C[C@H](CNC(=O)c4ccc(Cl)s4)OC3=O)cc2)CC1
2.95 µM | 3.46 µM | 72% | 2.72 µM | 3.12 µM | – | – | O=C(NC[C@H]1CN(c2ccc(-c3nc(CN4CCCCC4)cs3)cc2)C(=O)O1)c1ccc(Cl)s1
3.06 µM | 3.67 µM | 73% | 2.79 µM | 2.98 µM | 20.4 µg/mL (≈ 39.2 µM) | – | O=C(NC[C@H]1CN(c2cc(F)c(-n3cccc3CN3CCCC3)c(F)c2)C(=O)O1)c1ccc(Cl)s1
2.85 µM | 3.23 µM | 82% | 2.62 µM | 2.89 µM | – | – | O=C(NC[C@H]1CN(c2ccc(-n3cccc3CN3CCCCC3)cc2)C(=O)O1)c1ccc(Cl)s1
2.71 µM | 3.04 µM | 79% | 2.42 µM | 2.78 µM | – | – | O=C(NC[C@H]1CN(c2ccc(-c3nc(CN4CCCC4)cs3)cc2)C(=O)O1)c1ccc(Cl)s1
0.98 µM | 1.24 µM | 91% | 0.87 µM | 0.92 µM | – | – | CN(C)Cc1csc(-c2ccc(N3C[C@H](CNC(=O)c4ccc(Cl)s4)OC3=O)cc2)n1
0.79 µM | 1.16 µM | 93% | 0.65 µM | 0.89 µM | – | – | CCNCc1csc(-c2ccc(N3C[C@H](CNC(=O)c4ccc(Cl)s4)OC3=O)cc2)n1
– | 0.86 µM | 100% | – | 0.51 µM | – | – | O=C(NC[C@H]1CN(c2ccc(N3CCOCC3=O)cc2)C(=O)O1)c1ccc(Cl)s1 [RIVAROXABAN]
